ChEMBL document CHEMBL3045743, “Synthesis and herbicidal activity of isoindoline-1,3-dione substituted benzoxazinone derivatives containing a carboxylic ester group” (J Agric Food Chem, 2009)

How the values were obtained:
Format in all cases: functional
Amaranthus [1] = assay: Pre-emergence herbicidal activity against Amaranthus ascendens assessed as growth inhibition at 75 g.a.i./ha applied 24 hr after seeds were sown measured after 15 days; settings: read-out: GI
Procedure, shortened: (§1)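 Weeds sown 5 mm deep in pots of greenhouse clay soil (pH 6.5, 37.5% clay, CEC 12.9 cmol/kg) and grown at 22-25 °C. Water-diluted formulation was applied pre-emergence 24 h after sowing. Untreated and DMF solvent controls were included. Growth inhibition was visually rated in % against untreated controls after 15 days, as the mean of triplicates.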

Echinochloa crus-galli [2] = assay: Pre-emergence herbicidal activity against Echinochloa crus-galli (barnyard grass) assessed as growth inhibition at 75 g.a.i./ha applied 24 hr after seeds were sown measured after 15 days; settings: read-out: GI; procedure, shortened: as §1
Digitaria sanguinalis [3] = assay: Post-emergence herbicidal activity against Digitaria sanguinalis (hairy crabgrass) assessed as growth inhibition at 75 g.a.i./ha applied at one-leaf stage measured after 15 days; settings: 360 h, read-out: GI
Procedure, shortened: (§2)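 Pot-grown weeds sown 5 mm deep in greenhouse clay soil (pH 6.5, 1.7% organic matter, CEC 12.9 cmol/kg) at 22-25 °C. Stock diluted with water and sprayed post-emergence: dicots at 2-leaf stage, monocots at 1-leaf stage. Untreated and DMF solvent controls were included. % growth inhibition was scored visually versus untreated controls after 15 days. Triplicates averaged.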

Setaria viridis [4] = assay: Post-emergence herbicidal activity against Setaria viridis (green foxtail) assessed as growth inhibition at 75 g.a.i./ha applied at one-leaf stage measured after 15 days; settings: 360 h, read-out: GI; procedure, shortened: as §2
Chenopodium album [5] = assay: Post-emergence herbicidal activity against Chenopodium album assessed as growth inhibition at 75 g.a.i./ha applied at two-leaf stage measured after 15 days; settings: 360 h, read-out: GI; procedure, shortened: as §2
Chenopodium album [6] = assay: Pre-emergence herbicidal activity against Chenopodium album assessed as growth inhibition at 75 g.a.i./ha applied 24 hr after seeds were sown measured after 15 days; settings: read-out: GI; procedure, shortened: as §1
Setaria viridis [7] = assay: Pre-emergence herbicidal activity against Setaria viridis (green foxtail) assessed as growth inhibition at 75 g.a.i./ha applied 24 hr after seeds were sown measured after 15 days; settings: read-out: GI
Procedure, shortened: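 Preliminary pre-emergence screen at a single rate of 75 g a.i./ha. Stock diluted with water and sprayed on greenhouse pots 24 h after seeds were sown 5 mm deep in clay soil (pH 6.5, 1.7% organic matter); grown at 22-25 °C. Untreated and DMF solvent controls included; triplicate. Visual % growth inhibition vs untreated after 15 days, averaged and banded (>80% top band).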

Echinochloa crus-galli [8] = assay: Post-emergence herbicidal activity against Echinochloa crus-galli (barnyard grass) assessed as growth inhibition at 75 g.a.i./ha applied at one-leaf stage measured after 15 days; settings: 360 h, read-out: GI; procedure, shortened: as §2
Digitaria sanguinalis [9] = assay: Pre-emergence herbicidal activity against Digitaria sanguinalis (hairy crabgrass) assessed as growth inhibition at 75 g.a.i./ha applied 24 hr after seeds were sown measured after 15 days; settings: read-out: GI; procedure, shortened: as §1
Abutilon theophrasti [10] = assay: Pre-emergence herbicidal activity against Abutilon theophrasti (velvetleaf) assessed as growth inhibition at 75 g.a.i./ha applied 24 hr after seeds were sown measured after 15 days; settings: read-out: GI; procedure, shortened: as §1
Amaranthus [11] = assay: Post-emergence herbicidal activity against Amaranthus ascendens assessed as growth inhibition at 75 g.a.i./ha applied at two-leaf stage measured after 15 days; settings: 360 h, read-out: GI; procedure, shortened: as §2
Abutilon theophrasti [12] = assay: Post-emergence herbicidal activity against Abutilon theophrasti (velvetleaf) assessed as growth inhibition at 75 g.a.i./ha applied at two-leaf stage measured after 15 days; settings: 360 h, read-out: GI; procedure, shortened: as §2

Row | Compound | inhibition of growth at 75 g/ha (Amaranthus [1]) [%] | inhibition of growth at 75 g/ha (Echinochloa crus-galli [2]) [%] | inhibition of growth at 75 g/ha (Digitaria sanguinalis [3]) [%] | inhibition of growth at 75 g/ha (Setaria viridis [4]) [%] | inhibition of growth at 75 g/ha (Chenopodium album [5]) [%] | inhibition of growth at 75 g/ha (Chenopodium album [6]) [%] | inhibition of growth at 75 g/ha (Setaria viridis [7]) [%] | inhibition of growth at 75 g/ha (Echinochloa crus-galli [8]) [%] | inhibition of growth at 75 g/ha (Digitaria sanguinalis [9]) [%] | inhibition of growth at 75 g/ha (Abutilon theophrasti [10]) [%] | inhibition of growth at 75 g/ha (Amaranthus [11]) [%] | inhibition of growth at 75 g/ha (Abutilon theophrasti [12]) [%]
1 | COC(=O)CN1C(=O)COc2cc(F)c(N3C(=O)c4ccccc4C3=O)cc21 | 50 | < 50 | < 50 | < 50 | > 80 | 50 | < 50 | < 50 | < 50 | 50 | > 80 | > 80
2 | CCOC(=O)CN1C(=O)COc2cc(F)c(N3C(=O)c4ccccc4C3=O)cc21 | 50 | < 50 | < 50 | < 50 | > 80 | 50 | < 50 | < 50 | < 50 | 50 | > 80 | > 80
3 | COC(=O)C(C)N1C(=O)COc2cc(F)c(N3C(=O)c4ccccc4C3=O)cc21 (stereo unspecified) | < 50 | < 50 | 50 | 50 | > 80 | < 50 | < 50 | 50 | < 50 | < 50 | > 80 | > 80
4 | CCOC(=O)CN1C(=O)COc2cc(F)c(N3C(=O)c4cc(Cl)c(Cl)cc4C3=O)cc21 | < 50 | < 50 | < 50 | < 50 | 50 | < 50 | < 50 | < 50 | < 50 | < 50 | 50 | 50
5 | CCOC(=O)C(C)N1C(=O)COc2cc(F)c(N3C(=O)c4ccc([N+](=O)[O-])cc4C3=O)cc21 (stereo unspecified) | < 50 | < 50 | < 50 | < 50 | < 50 | 50 | < 50 | < 50 | < 50 | < 50 | < 50 | < 50
6 | CCOC(=O)C(C)N1C(=O)COc2cc(F)c(N3C(=O)c4cc(Cl)c(Cl)cc4C3=O)cc21 (stereo unspecified) | < 50 | < 50 | < 50 | < 50 | 50 | < 50 | < 50 | < 50 | < 50 | < 50 | < 50 | < 50
7 | CCOC(=O)C(C)N1C(=O)COc2cc(F)c(N3C(=O)c4ccc(C)cc4C3=O)cc21 (stereo unspecified) | < 50 | < 50 | < 50 | < 50 | < 50 | 50 | < 50 | < 50 | < 50 | < 50 | < 50 | > 80
8 | CCOC(=O)CN1C(=O)COc2cc(F)c(N3C(=O)c4ccc(C)cc4C3=O)cc21 | < 50 | < 50 | < 50 | < 50 | 50 | < 50 | < 50 | < 50 | < 50 | < 50 | 50 | 50
